Experiments:
Assay type in all cases: functional
HEp-2 [1] = assay: Antiproliferative activity against human HEp2 cell line at 10 uM relative to control
In short: (§1)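 Cells from ATCC grown as monolayers in DMEM with 10% FBS, 2 mM glutamine, penicillin/streptomycin, 37 °C, 5% CO2. Seeded at 2 × 10^4 cells/mL, and after 24 h the medium was replaced with fresh medium containing compound (water/10% DMSO stock, PBS working dilutions 10^-3 to 10^-6 M). Exposure was 72 h, then MTT read-out. Growth % = (A_peptide − A_blank)/(A_control − A_blank) × 100, with inhibition taken relative to untreated cells. Values are means of three experiments run in triplicate.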

Caco-2 [2] = assay: Antiproliferative activity against human Caco-2 cell line at 100 uM relative to control; in short: as §1
MCF7 [3] = assay: Antiproliferative activity against human MCF7 cell line at 1 uM relative to control; in short: as §1
SW-620 [4] = assay: Antiproliferative activity against human SW620 cell line at 100 uM relative to control; in short: as §1
HeLa [5] = assay: Antiproliferative activity against human HeLa cell line at 1000 uM relative to control; in short: as §1
SW-620 [6] = assay: Antiproliferative activity against human SW620 cell line at 10 uM relative to control; in short: as §1
MCF7 [7] = assay: Antiproliferative activity against human MCF7 cell line at 1000 uM relative to control; in short: as §1
HBL [8] = assay: Antiproliferative activity against human HBL cell line at 1 uM relative to control; in short: as §1
SW-620 [9] = assay: Antiproliferative activity against human SW620 cell line at 1000 uM relative to control; in short: as §1
HeLa [10] = assay: Antiproliferative activity against human HeLa cell line at 100 uM relative to control; in short: as §1
HBL [11] = assay: Antiproliferative activity against human HBL cell line at 10 uM relative to control; in short: as §1
SW-620 [12] = assay: Antiproliferative activity against human SW620 cell line at 1 uM relative to control; in short: as §1
HBL [13] = assay: Antiproliferative activity against human HBL cell line at 1000 uM relative to control; in short: as §1
HT-29 [14] = assay: Antiproliferative activity against human HT29 cell line at 1 uM relative to control; in short: as §1
MCF7 [15] = assay: Antiproliferative activity against human MCF7 cell line at 100 uM relative to control; in short: as §1
HT-29 [16] = assay: Antiproliferative activity against human HT29 cell line at 10 uM relative to control; in short: as §1
HT-29 [17] = assay: Antiproliferative activity against human HT29 cell line at 1000 uM relative to control; in short: as §1
HeLa [18] = assay: Antiproliferative activity against human HeLa cell line at 1 uM relative to control; in short: as §1
HEp-2 [19] = assay: Antiproliferative activity against human HEp2 cell line at 1 uM relative to control; in short: as §1
HBL [20] = assay: Antiproliferative activity against human HBL cell line at 100 uM relative to control; in short: as §1
Caco-2 [21] = assay: Antiproliferative activity against human Caco-2 cell line at 1 uM relative to control; in short: as §1
HEp-2 [22] = assay: Antiproliferative activity against human HEp2 cell line at 1000 uM relative to control; in short: as §1
HT-29 [23] = assay: Antiproliferative activity against human HT29 cell line at 100 uM relative to control; in short: as §1
Caco-2 [24] = assay: Antiproliferative activity against human Caco-2 cell line at 1000 uM relative to control; in short: as §1
MCF7 [25] = assay: Antiproliferative activity against human MCF7 cell line at 10 uM relative to control
In short: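 MTT assay on monolayer cells grown in DMEM with 10% FBS, 2 mM glutamine, penicillin and streptomycin, at 37 °C in 5% CO2. Cells were plated at 2 × 10^4 cells/mL on day 0. After 24 h the medium was replaced with fresh medium containing compound (working dilutions in PBS from 10% DMSO/water stock), then incubated 72 h. Percent growth inhibition was calculated against untreated cells after blank subtraction. Values are means of three experiments run in triplicate.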

Caco-2 [26] = assay: Antiproliferative activity against human Caco-2 cell line at 10 uM relative to control; in short: as §1
HEp-2 [27] = assay: Antiproliferative activity against human HEp2 cell line at 100 uM relative to control; in short: as §1
HeLa [28] = assay: Antiproliferative activity against human HeLa cell line at 10 uM relative to control; in short: as §1

Compound | inhibition at 10 µM (HEp-2 [1]) | inhibition at 100 µM (Caco-2 [2]) | inhibition at 1 µM (MCF7 [3]) | inhibition at 100 µM (SW-620 [4]) | inhibition at 1000 µM (HeLa [5]) | inhibition at 10 µM (SW-620 [6]) | inhibition at 1000 µM (MCF7 [7]) | inhibition at 1 µM (HBL [8]) | inhibition at 1000 µM (SW-620 [9]) | inhibition at 100 µM (HeLa [10]) | inhibition at 10 µM (HBL [11]) | inhibition at 1 µM (SW-620 [12]) | inhibition at 1000 µM (HBL [13]) | inhibition at 1 µM (HT-29 [14]) | inhibition at 100 µM (MCF7 [15]) | inhibition at 10 µM (HT-29 [16]) | inhibition at 1000 µM (HT-29 [17]) | inhibition at 1 µM (HeLa [18]) | inhibition at 1 µM (HEp-2 [19]) | inhibition at 100 µM (HBL [20]) | further results
CSCC[C@H](NC(=O)[C@H](Cc1ccccc1)NC(=O)CNC(=O)CNC(=O)[C@@H](N)Cc1ccc(O)cc1)C(=O)O | 4.5% | 8.4% | 3.6% | 15.3% | 22.3% | 12.7% | 15.4% | 0.4% | 19.1% | 12% | 1% | 18.9% | 10.8% | 14% | 7.6% | 15.9% | 19.3% | 2.3% | 5.2% | 4.5% | inhibition at 1 µM (Caco-2 [21]): 4.2%; inhibition at 1000 µM (HEp-2 [22]): 3.3%; inhibition at 100 µM (HT-29 [23]): 16.1%; inhibition at 1000 µM (Caco-2 [24]): 3.2%; inhibition at 10 µM (MCF7 [25]): 4.1%; inhibition at 10 µM (Caco-2 [26]): 6.4%; inhibition at 100 µM (HEp-2 [27]): 2.4%; inhibition at 10 µM (HeLa [28]): 11.4%
N[C@@H](Cc1ccc(O)cc1)C(=O)N[C@@H](C(=O)O)C1C2CC3CC(C2)CC1C3 (stereo partly specified) | 4.9% | 17.5% | 1.6% | 9.4% | 20.5% | 10% | 18.7% | 3% | 18.7% | 11% | 4.7% | 10.7% | 7.3% | 0.7% | 7.7% | 8.3% | 21.8% | 7.2% | 8.5% | 2.7% | inhibition at 1 µM (Caco-2 [21]): 22.2%; inhibition at 1000 µM (HEp-2 [22]): 16.2%; inhibition at 100 µM (HT-29 [23]): 10.5%; inhibition at 1000 µM (Caco-2 [24]): 16%; inhibition at 10 µM (MCF7 [25]): 2.6%; inhibition at 10 µM (Caco-2 [26]): 21.4%; inhibition at 100 µM (HEp-2 [27]): 1.9%; inhibition at 10 µM (HeLa [28]): 17.1%
